# Cl transport mod: KCC2 (human) Cl- transport modulation | 2.2% of 190,000 active | B-score of Tl+ flux slope (higher = more flux/activation; lower = inhibition) at 10 µM | KCC2 cells, thallium flux FluoZin-2 fluorescence;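 active = thallium flux slope and its plate-corrected score both differing from the plate sample mean at a set confidence after two filtering rounds, in either direction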;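 note: slope of fluorescence scaled to starting intensity during 10 to 20 s after thallium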
# Diaph act CS: activates diaphorase or chemically reduces, flagging diaphorase assay artifacts; Diaphorase/resazurin coupled assay, resorufin fluorescence, 16 min; hits give high values; 1 = vehicle wells, 0 = NADH-free wells; activation factor at 20 µM; 0.005% of 190,000 active; AID 1229;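 active = diaphorase activity raised at least twofold by the compound at 20 µM; inactive = activation factor below 2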
#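 Assay system: Purified diaphorase enzyme from Clostridium kluyveri | Amount: Enzyme 0.07 U/mL final | Dosing: Compound 20 µM once, DMSO 1% | Timing: 16 min reaction at room temperature | Detection: Fluorescence, excitation 544 nm and emission 590 nm | Evaluation: Higher resorufin formation from activation or reduction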
# L major viab: reduces viability of Leishmania major promastigotes. resazurin fluorescence viability. inhibition, % at 10 µM. 9% of 200,000 active. AID 1063; in the data active = inhibition above about 50%;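 note: promastigotes grown with compound for 44 hours at 28 °C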
# Diaph inh CS: diaphorase inhibition or chemical oxidation counter-screen. inhibition, % at 20 µM. 0.69% of 190,000 active. diaphorase resazurin-to-resorufin fluorescence, NADH, 16 min; bacterial (C. kluyveri) enzyme, not human;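 active = primary screen inhibition at 20 µM above a set limit, cut at about 50% in these data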
#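 Assay system: diaphorase enzyme from Clostridium kluyveri; Input: enzyme working solution with 0.14 U/mL diaphorase; Timing: 16 min at room temperature; Technique: resorufin fluorescence, excitation 544 nm, emission 590 nm; Benchmarks: positive control minus NADH, DMSO neutral control.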
# ROMK mod: modulators of human ROMK potassium channel; P48048; Tet-inducible ROMK, thallium flux fluorescence; actives lie on both sides; B-score at 10 µM; 2% of 130,000 active; AID 1918;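 active = signal ratio slope over the read window, or its plate-corrected B-score, at least 3 SD from the plate mean, either direction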;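 note: B-score of the F/F0 ratio slope over 7 to 12 s after thallium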
# Target sequence (P48048 whole entry, looked up): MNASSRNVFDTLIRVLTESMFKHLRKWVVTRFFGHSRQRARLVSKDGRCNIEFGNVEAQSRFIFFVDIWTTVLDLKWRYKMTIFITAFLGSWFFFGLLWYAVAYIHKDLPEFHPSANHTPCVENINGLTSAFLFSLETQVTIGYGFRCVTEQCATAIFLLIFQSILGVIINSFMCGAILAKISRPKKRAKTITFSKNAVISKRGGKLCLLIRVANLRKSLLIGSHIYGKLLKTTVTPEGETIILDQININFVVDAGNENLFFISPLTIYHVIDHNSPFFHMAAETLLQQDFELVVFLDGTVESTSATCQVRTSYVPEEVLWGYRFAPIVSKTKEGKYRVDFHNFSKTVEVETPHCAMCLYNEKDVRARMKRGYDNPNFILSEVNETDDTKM
# WT yeast gro inh: growth inhibition of WT yeast, mitochondrial fusion screen; mitochondrial fusion phenotypic screen, WT strain; inhibition, % at 10 µM; 2.1% of 190,000 active; in the data active = inhibition above about 58%; tested in S. cerevisiae
# A number is an active result; n = inactive; x = no result given. Hits are enriched below; roughly 12% of the tested compounds scored in any of these assays.
SMILES,Cl transport mod,Diaph act CS,L major viab,Diaph inh CS,ROMK mod,WT yeast gro inh
CN(CCc1cnn(C)c1)Cc1nc(CC2CC2)no1,x,n,n,n,n,n
COC(=O)c1ccc(-c2ccc(C(c3c(C)[nH][nH]c3=O)c3c(C)[nH][nH]c3=O)o2)cc1,n,n,97,68,n,n
CCn1cc(C(=O)NCc2ccc3c(c2)OCO3)c(=O)c2cc(F)c(N3CCN(C)CC3)cc21,n,n,79,n,x,n
Cn1c(=O)[nH]c(=O)c2c1ncn2CCN1CCOCC1,n,n,n,n,x,n
O=c1oc2ccccc2n1Cn1c(=O)oc2ccccc21,x,n,n,n,n,n
O=C(Nc1ncccn1)c1cc([N+](=O)[O-])cc([N+](=O)[O-])c1,n,n,99,n,n,n
COc1cccc(N(CC(=O)NCC2CCCO2)C(=O)CCC(=O)Nc2nccs2)c1 (configuration not stated),n,n,n,n,n,n
CC1CCCN(C(=O)C2CCN(CCCc3ccccc3)CC2)C1 (configuration not stated),n,n,81,n,n,n
Cn1c(N/N=C/c2c[nH]c3ccccc23)nc2ccccc21,x,n,101,n,x,n
O=C(CNC(=S)N(Cc1ccccc1F)C1CCCCC1)NCCCN1CCOCC1,n,n,n,n,n,n
c1ccc(N2CCN(c3ccccc3)C2c2ccncc2)cc1,n,n,82,n,x,n
O=C(/C(=C/O)N=Nc1ccccc1)c1ccncc1,x,n,n,n,n,n
Cn1c(C(=O)Nc2ccc3c(c2)OCCO3)cc2c(=O)n(C)c3ccccc3c21,x,n,n,54,x,n
C/C(=N/NC(=O)C(O)(c1ccccc1)c1ccccc1)c1ccc([N+](=O)[O-])o1,n,n,96,n,n,n
CC(=O)Nc1ccc(NC(=O)/C=C/c2ccc3c(c2)OCO3)cc1,n,n,n,n,n,n
Cc1cc(C(=O)COC(=O)c2ccc[nH]c2=O)c(C)n1-c1ccccc1,n,n,71,n,n,n
Cc1noc(C)c1CN1C(=O)NC(Cc2ccccc2)(Cc2ccccc2)C1=O,x,n,n,n,x,n
Cc1cccc2c1N(CCOc1ccccc1Cl)C(=O)C2=O,n,n,67,n,n,n
CNc1sc(C(=O)c2ccc(F)cc2)c(N)c1-c1nc2ccccc2s1,9.9,n,n,n,x,n
CCNc1ccc(Br)cc(C(=O)/C=C/c2ccc3c(c2)OCO3)c1=O,n,n,n,59,n,n
O=C(c1cc2sccc2n1Cc1ccccc1)N1CCCc2ccccc21,n,n,63.1,n,n,n
CC12CC(NC(=O)N1c1cccc(C(=O)Nc3ncn[nH]3)c1)c1ccccc1O2 (configuration not stated),x,n,n,n,n,n
C/C(=N/NC(=O)c1ccccn1)c1c[nH]c2ccccc12,n,x,x,x,x,x
CCCCOc1ccc(C(=O)Nc2ccc(SC(F)F)cc2)cc1OC,n,n,70.8,n,n,n
CCN(CC)CCCNC(=O)c1sc2ncn(CC(=O)Nc3ccc(C)c(Cl)c3)c(=O)c2c1C,n,n,n,n,n,n
SMILES,Cl transport mod,Diaph act CS,L major viab,Diaph inh CS,ROMK mod,WT yeast gro inh
CSc1cccc(CN2CCCC(CNC(=O)c3ccc(F)cc3)C2)c1 (configuration not stated),n,n,77,n,x,n
COc1ccc(OC)c(-c2oc3ccccc3c(=O)c2O)c1,6.8,n,n,n,x,n
CCCCn1c(SCc2cc(=O)[nH]c3ccccc23)nc2c1c(=O)n(C)c(=O)n2C,n,n,n,n,x,n
Cc1nc(COC(=O)c2ccc(S(=O)(=O)N3CCCC3)cc2)cs1,n,n,n,n,n,n
Cc1ccccc1NC(=O)COC(=O)/C=C/c1cn(-c2ccccc2)nc1-c1cccnc1,n,n,52.9,n,n,n
CC(c1ccccc1)N(CC(=O)NC1CCCCC1)S(=O)(=O)c1cccc(C(F)(F)F)c1 (configuration not stated),n,n,n,n,n,69.5
Cc1ccc(CN2CCN(CC3CC4C=CC3C4)CC2)cc1 (configuration not stated),n,n,96,n,n,n
CN(C)c1ccc(/C=C/c2nnnn2-c2ccccc2)cc1,n,n,56.3,n,x,n
CCCCN(C)C(=O)C1CCN(CCCc2ccccc2)CC1,n,n,82,n,n,n
Cc1noc(C(F)(F)F)c1C(=O)NNC(=O)c1ccccc1,n,x,x,x,x,x
CCCOC(=O)/C(=C\c1ccc([N+](=O)[O-])o1)NC(=O)c1ccccc1,n,n,96,n,n,n
CCCc1cc(=O)n2c([nH]c3ccccc32)c1C#N,x,n,n,n,n,n
CCOc1cc(N2CCOCC2)c(OCC)cc1NC(=O)Cc1cccc(OC)c1,n,n,n,n,x,n
CCC(C)/C(C)=N/NC(=O)c1cn(-c2ccccc2)nc1-c1ccccc1 (configuration not stated),n,n,n,n,x,n
Cc1sc2c(c1C)c(=O)n(-c1ccccc1)c1nnc(C)n21,n,n,n,n,x,n
C/C(=N\NC(=O)COc1ccc(C(C)(C)C)cc1)c1ccc(N2CCOCC2)cc1,n,n,74,n,x,n
COc1ccccc1NS(=O)(=O)c1cc(NC(=O)c2ccccc2F)ccc1N1CCOCC1,n,n,n,n,n,n
CC1Cc2ccccc2N1C1=CC(=O)CCC1 (configuration not stated),n,n,97.7,n,n,n
Oc1cc(NCc2cccnc2)ccc1-c1nc2ccccc2o1,n,n,99,n,x,n
Cc1ccc(-c2ccc(=O)n(CC(=O)NCc3ccc(F)cc3)n2)cc1,n,n,n,n,n,n

# Screening results as filed in PubChem BioAssay.
